Screening data: PubChem BioAssay, several laboratories
Rows were chosen to be rich in hits. Some 2.6% of all compounds tested hit in one or more screens of this group.
PAD4 inh: human PAD4 inhibitors, primary screen, biochemical, fluorescence polarization, 1536-well format; AID 485272, 2010; recombinant PAD4, RCA probe fluorescence polarization; 330,000 tested, 0.41% active; inhibition, % at 6.36 µM; Protein-arginine deiminase type-4 (Homo sapiens), Q9UM07;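 active = percent inhibition above a cutoff equal to the mean of all tested compounds plus 3 SD, cut at about 15% in these data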;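 also: 0% = PAD4 with RCA probe and DMSO and 100% = probe without PAD4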
Apaf1 inhib: inhibitors of human Apaf-1 apoptosome, primary screen, biochemical, DEVD-Rh110 fluorescence, uHTS. Apoptotic protease-activating factor 1 (Homo sapiens), O14727. reconstituted apoptosome caspase-3 activity. inhibition, % at 20 µM. 330,000 tested, 0.71% active. AID 489030, 2010; active = inhibition of at least 40% at 20 µM;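 also: plate controls were DMSO wells for no effect and DEVD-CHO caspase inhibitor wells for full effect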
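Assay system: Apoptosome proteins | Medium: pH 7.5 Hepes buffer with CHAPS, BSA, DTT | Also added: Cytochrome c and DEVD-Rh110 substrate | Times: 30 min plus 50 min, RT | Detection: Rhodamine 110 fluorescence at Ex 480/Em 540 nm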
GSTO1 counter: inhibitors of recombinant GSTO1, primary screen, counter-screen for RBBP9 inhibitor project, biochemical, fluorescence polarization; Glutathione S-transferase omega-1 (Homo sapiens), P78417; activity-based probe fluorescence polarization; inhibition, % at 5.96 µM; 300,000 tested, 1.1% active; AID 1974, 2009;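 active = inhibition above the campaign mean inhibition plus 3 SD, cut at about 35% in these data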;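 also: 0% = GSTO1-1 with DMSO and 100% = wells lacking GSTO1-1 enzyme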
Target sequence (P78417 whole entry, looked up): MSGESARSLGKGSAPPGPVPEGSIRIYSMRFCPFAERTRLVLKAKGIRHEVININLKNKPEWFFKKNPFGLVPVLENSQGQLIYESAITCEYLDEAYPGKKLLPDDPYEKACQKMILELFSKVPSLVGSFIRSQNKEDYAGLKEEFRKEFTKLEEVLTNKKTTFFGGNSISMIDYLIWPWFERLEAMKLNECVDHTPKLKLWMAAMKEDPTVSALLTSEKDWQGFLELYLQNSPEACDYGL
TDP2 absorb: human TDP2 enzyme inhibitors, primary screen, biochemical, epi absorbance, recombinant enzyme | T5PNP hydrolysis, p-nitrophenol absorbance 415 nm | inhibition, % at 12.8 µM | 370,000 tested, 0.34% active;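 active = inhibition above the mean of all tested compounds plus 3 SD, set per campaign, cut at about 25% in these data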;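 also: 0% = DMSO with enzyme and 100% = buffer with substrate but no TDP2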
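System – recombinant human TDP2 · Quantity – TDP2 enzyme at 120 nM final · Doses – single concentration, 12.8 µM nominal, with 1% DMSO · Incubation – 2 h at 37 °C · Measured by – epi absorbance of p-nitrophenol freed from T5PNP by hydrolysis · Read-out – % inhibition relative to enzyme-containing and enzyme-free wells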
PRMT1 inh: PRMT1 methyltransferase inhibitors, primary screen, biochemical, fluorescence polarization; Protein arginine N-methyltransferase 1 (Homo sapiens), Q99873; recombinant PRMT1, activity-based probe fluorescence polarization; inhibition, % at 2.79 µM; 370,000 tested, 1.3% active;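 active = inhibition above about 21% made by adding two undisclosed values, limit read from the data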
Target sequence (Q99873 whole entry, looked up): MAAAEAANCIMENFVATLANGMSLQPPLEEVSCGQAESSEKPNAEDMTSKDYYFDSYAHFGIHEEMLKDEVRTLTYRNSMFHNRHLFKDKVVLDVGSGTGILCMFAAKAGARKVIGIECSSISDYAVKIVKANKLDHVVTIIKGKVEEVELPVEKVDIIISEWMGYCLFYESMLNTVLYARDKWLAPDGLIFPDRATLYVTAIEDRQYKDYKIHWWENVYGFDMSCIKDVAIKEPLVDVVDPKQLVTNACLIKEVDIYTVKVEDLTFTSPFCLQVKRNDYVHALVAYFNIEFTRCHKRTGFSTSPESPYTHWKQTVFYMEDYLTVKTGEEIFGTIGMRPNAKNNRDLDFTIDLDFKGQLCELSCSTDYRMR
PRMT1 confirm: PRMT1 methyltransferase inhibitors, confirmation, biochemical, fluorescence polarization, triplicate; shares compounds with PRMT1 inh; recombinant His-PRMT1, activity-based probe fluorescence polarization; inhibition, % at 2.79 µM; 3,300 tested, 42% active; AID 687036, 2013;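 active = mean inhibition across replicates above the hit cutoff derived for the earlier primary screen, cut at about 22% in these data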
Starred values were filed as active, the others as inactive; . = no result given.

SMILES	PAD4 inh	Apaf1 inhib	GSTO1 counter	TDP2 absorb	PRMT1 inh	PRMT1 confirm
Cc1[nH]c2ccccc2c1/C=N/Nc1ccccn1	.	.	.	1	2	.
CCOc1ccccc1NC(=O)CSc1ccc(-c2ccco2)nn1	1	12	0	-4	25*	48*
Cc1cc(-c2csc(N)n2)c(C)n1C	5	24	23	8	27*	10
CC(=O)Oc1cccc(N2C(=O)C3C(C2=O)C2C=CC3C23CC3)c1 (centres undefined)	1	6	-4	9	2	.
O=C(NN1C(=O)/C(=C/c2ccc(O)c([N+](=O)[O-])c2)SC1=S)c1ccccc1Cl	-22	16	1	9	28*	15
Nc1c(C(=O)Nc2ccc(Br)cc2)sc2nc(-c3ccco3)ccc12	-16	25	0	1	45*	21
CCN(C(=O)C(C)Cl)c1ccccc1 (centres undefined)	-7	-2	-9	9	-6	.
Cc1c(C(=O)O)nn(-c2cccc(C(F)(F)F)c2)c(=O)c1C#N	-4	-11	1	-5	29*	0
NS(=O)(=O)c1cccc(NC(=O)CSc2nc3ccccc3c(=O)n2Cc2ccco2)c1	-4	18	.	-7	80*	6
COc1cc2c(C#N)c(N3CCN(c4ccccc4OC)CC3)nc(N)c2c(N)n1	-8	3	0	-5	4	.
CC(CCc1ccco1)NC(=O)c1cc2c(-c3ccccc3F)nn(C)c2s1 (centres undefined)	-1	9	-7	-1	47*	0
O=C1C=CC(=O)N1CCNc1ncc(C(F)(F)F)cc1Cl	.	8	.	-8	92*	90*
N#CC1(NC(=O)CN2c3cccc4cccc(c34)S2(=O)=O)CCCCC1	-4	13	6	7	5	.
C/C(=N\NC(=S)NCCc1ccccc1)c1cccs1	-2	18	3	-1	29*	12
O=C(NC1CCCCCC1)c1ccc[nH]c1=S	-3	-15	7	-7	49*	4
O=C(NN1C(=O)/C(=C/C=C/c2ccco2)SC1=S)c1ccncc1	2	26	-23	19	53*	52*
COc1cc2c(C#N)c(N3CCN(C)CC3)nc(N)c2c(N)n1	-7	19	24	12	3	.
N#CC1=C(N)NC(=S)C(C(N)=O)C1c1ccc(Cl)cc1Cl (centres undefined)	0	-7	16	-9	72*	34*
CCOC(=S)SCc1cn2cccc(C)c2n1	2	1	4	-5	57*	12
NC(=O)COC(=O)c1cc(-c2ccco2)nc2ccccc12	1	-1	1	-6	28*	7
CCOc1ccc(N2C(=O)CC(NC3CCN(C(=O)c4cccs4)CC3)C2=O)cc1 (centres undefined)	-4	-9	0	-12	89*	-3
CCOc1ccc(OCC)c(NC(=O)C2C3C=CC(O3)C2C(=O)O)c1 (centres undefined)	.	.	.	-4	2	.
O=C(O)Cc1sc(Nc2ccc(F)cc2)nc1-c1cccs1	-63	19	-66	-7	31*	2
CC(=O)NS(=O)(=O)c1ccc(NC(=O)/C=C/c2ccco2)cc1	0	-10	11	3	37*	24*
Cc1cccc(NC(c2ccc(C)s2)c2ccc3ccc(C)nc3c2O)n1 (centres undefined)	-6	0	14	6	26*	28*
SMILES	PAD4 inh	Apaf1 inhib	GSTO1 counter	TDP2 absorb	PRMT1 inh	PRMT1 confirm
O=C(NCCOc1ccccc1)C1Nc2ccc(OC(F)(F)F)cc2C2C=CCC12 (centres undefined)	-2	6	3	6	9	.
COc1ccccc1C(=O)Nc1ccc(-c2nnn(CC(=O)NCc3ccco3)n2)cc1	-8	-2	-25	2	-4	.
Cc1ccccc1-c1n[nH]c(=S)n1/N=C/C=C/c1ccco1	-2	0	33	-13	29*	20
COC(=O)C1=C(C)N(Cc2ccc(Cl)cc2)C(=S)NC1c1cccc(OC)c1 (centres undefined)	.	.	.	-6	-2	.
Cc1ccc(C(NC(=O)N2CCOCC2)C(Cl)Cl)cc1F (centres undefined)	-5	-6	1	-1	3	.
CC(Nc1cc(N2CCN(S(C)(=O)=O)CC2)ccc1[N+](=O)[O-])c1ccccc1 (centres undefined)	-2	13	1	2	2	.
CCOc1ccccc1NC1=C(Cl)C(=O)N(c2ccc(OC)cc2)C1=O	-5	8	6	3	8	.
O=S(=O)(N=C1C=CC(=NS(=O)(=O)c2ccccc2)c2ccccc21)c1ccccc1	.	.	.	7	17	.
O=C(Nc1ncc([N+](=O)[O-])s1)c1cccs1	-9	-7	-16	-16	6	.
NC(=O)N=Nc1c(O)[nH]c2ccc([N+](=O)[O-])cc12	6	-6	-1	-1	-4	.
COC(=O)CSCc1nc2ccccc2[nH]c1=O	-6	10	3	0	34*	55*
Nc1ccc2nc3c(=O)n(CCc4ccccc4)c(=O)[nH]c3nc2c1	14	10	11	-11	136*	123*
CN(c1ccccc1)S(=O)(=O)c1ccc(NC(=O)c2nc(S(C)(=O)=O)ncc2Cl)cc1	-7	14	-27	-10	40*	49*
O=C1NC(=S)S/C1=C\c1ccc(SCc2ccccc2)o1	-13	.	19	16	64*	15
CCN(CC)C(=O)c1sc2nc(-c3cccs3)cc(-c3cccs3)c2c1N	-6	8	7	8	57*	13
CC(C)NC(=O)C1(C)CN(S(C)(=O)=O)CC(=O)N1C1CCCCCC1 (centres undefined)	.	.	.	4	-3	.
Cc1cccc(-c2nc(=S)c3c(n2Cc2ccco2)CCCC3)c1	-4	7	-2	11	8	.
CN(C)C(=O)c1cc(C(=O)c2ccccc2Cl)c[nH]1	-1	1	-1	5	1	.
Cc1ccc(CSc2nnc(-c3cc(-c4ccc(F)cc4)n[nH]3)n2N)cc1	.	.	.	6	5	.
C=CCn1c(=O)[nH]c2nc3cc(N=CN(C)C)c(C)cc3nc2c1=O	3	-14	8	5	31*	75*
CC(=O)Nc1ccc(NC(=O)CCCCCN2C(=O)c3ccccc3C2=O)cc1	5	-6	6	-3	-1	.
Oc1ccc(-c2nc3ccccc3s2)c(O)c1	-4	0	-3	2	1	.
